Screening data from PubChem.
Kir21 block: inhibitors of mouse Kir2.1 inward-rectifier potassium channel; B-score at 10 µM; Inward rectifier potassium channel 2 (Mus musculus), P35561; HEK293-Kir2.1, FluxOR thallium flux fluorescence; active compounds read low; actives 0.85% (n = 310,000);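 active = fluorescence ratio B-score at or below minus 3 SD of library scores, with starting-brightness B-score within 2 SD, cut at about -4.2 in these data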;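 also: channel flux triggered by added potassium and thallium sulfate stimulus; B-score of peak minus minimum fluorescence over baseline after thallium stimulus; more negative B-score means stronger Kir2.1 block with less thallium influx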
KCNK9 block: KCNK9 potassium channel inhibitors, primary screen, HEK293 cells, thallium flux; AID 488922, 2010; actives 1.2% (n = 310,000); FluxOR thallium flux fluorescence; active compounds read low; B-score at 10 µM;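 active = ratio B-score over 3 SD below the library mean, with starting fluorescence within 5 SD of its mean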;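 also: negative B-score means less thallium flux so channel inhibition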
KCNK3 block: human KCNK3 channel inhibitors, primary screen, CHO cells, FluxOR thallium flux, B-score. B-score at 10 µM. Potassium channel subfamily K member 3 (Homo sapiens), O14649. FluxOR fluorescence; active compounds read low. AID 602410, 2012. actives 0.84% (n = 340,000);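 active = B-score under library mean minus 4 SD, starting fluorescence ratio at most library mean plus 5 SD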;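 also: more negative B-score means stronger inhibition of thallium flux through KCNK3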
KCNQ1 pot: potentiators or activators of KCNQ1 channel, primary screen, cell-based, thallium flux, high-throughput | CHO-K1 KCNQ1, thallium flux FluxOR fluorescence; active compounds read high | B-score at 10 µM | actives 0.35% (n = 310,000) | AID 2648, 2010;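 active = fluorescence ratio B-score, a plate-corrected score, at least three library SD, with initial intensity B-score within 5 SD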
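Assay system: stable KCNQ1 CHO-K1 line; medium: assay buffer, equal DMSO in all wells; timing: 90 min dye loading and 20 min compound exposure, both at room temperature; technique: kinetic FluxOR thallium fluorescence, 10-s 1-Hz baseline, 110-s post-stimulus read; read-out basis: B score of baseline-normalized fluorescence ratio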
hERG rescue: hERG rescue from dofetilide block, primary screen, cell-based, CHO-hERG, FluxOR thallium flux, dofetilide IC70; Voltage-gated inwardly rectifying potassium channel KCNH2 (Homo sapiens), Q12809; dofetilide IC70 present; activation (rescue from dofetilide block), less the hit threshold, % at 10 µM; actives 0.51% (n = 310,000);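 active = activation above the mean of controls blocked by dofetilide plus 5 SD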;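 also: thallium influx through hERG after potassium depolarization seen as dye fluorescence rise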
KCNQ1 block: inhibitors of human KCNQ1 channel, primary screen, cell-based, thallium flux, high-throughput; Potassium voltage-gated channel subfamily KQT member 1 (Homo sapiens), P51787; CHO-K1 KCNQ1, FluxOR thallium flux fluorescence; active compounds read high; B-score at 10 µM; actives 1.3% (n = 310,000); AID 2642, 2010;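 active = compounds whose thallium flux B-score, printed positive for inhibition, exceeds three library SD while starting fluorescence stays within three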;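 also: channel opened by potassium depolarization with thallium stimulus after 20 min compound exposure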
A number is an active result. Most compounds without a hit are left out; they make up all but 3.8% or so of the library.

Screening FC(F)(F)c1cccc(NC(=S)NNC(=S)NCc2ccccc2)c1 returned Kir21 block inactive, KCNK9 block inactive, KCNK3 block inactive, KCNQ1 pot inactive, hERG rescue inactive and KCNQ1 block 7.
CN1CCN(C2=Cc3cc(Cl)ccc3Sc3cc(F)ccc32)CC1 was read as Kir21 block inactive, KCNK9 block inactive, KCNK3 block inactive, KCNQ1 pot inactive, hERG rescue inactive and KCNQ1 block inactive.
`C=CCOC(=O)c1ccccc1C(=O)OCC1CO1` (configuration not stated) gave KCNK3 block inactive.
For CSc1ccc(CN(C)Cc2cc(=O)oc3c(C)c(C)ccc23)cc1 the results were Kir21 block inactive, KCNK9 block inactive, KCNK3 block inactive, KCNQ1 pot inactive, hERG rescue inactive and KCNQ1 block 7.
Screening Cc1ccc(C)c(NC(=S)NNC(=O)c2csc3c2CCC(C)C3)c1 (configuration not stated) returned Kir21 block inactive, KCNK9 block inactive, KCNK3 block inactive, KCNQ1 pot 19, hERG rescue 6.8 and KCNQ1 block inactive.
`O=C(CSCc1ccco1)Nc1cc(C(F)(F)F)ccc1N1CCOCC1` gave Kir21 block inactive, KCNK9 block -6.72, KCNK3 block inactive, KCNQ1 pot inactive, hERG rescue inactive and KCNQ1 block inactive.
For CC1CCN(CCCNC(=O)c2ccc(Cn3c(=S)[nH]c4ccc(Br)cc4c3=O)cc2)CC1 the results were Kir21 block inactive, KCNK9 block inactive, KCNQ1 pot inactive, hERG rescue inactive and KCNQ1 block 8.
`COC(=O)[C@H](CC(C)C)NCc1cccc(CN[C@@H](CC(C)C)C(=O)OC)c1` gave Kir21 block -4.28, KCNK9 block inactive, KCNK3 block inactive, KCNQ1 pot inactive, hERG rescue inactive and KCNQ1 block inactive.
For O=c1[nH]cc(S(=O)(=O)c2ccccc2)[nH]1 the results were Kir21 block inactive, KCNK9 block inactive, KCNK3 block inactive, KCNQ1 pot inactive, hERG rescue inactive and KCNQ1 block inactive.
For CCC(Oc1ccccc1)C(=O)Nc1ccc(S(=O)(=O)N2CCOCC2)cc1 (configuration not stated) the results were Kir21 block inactive, KCNK9 block inactive, KCNK3 block inactive, KCNQ1 pot inactive, hERG rescue 5.0 and KCNQ1 block inactive.
Screening CC(=O)Nc1ccc(N2C(C(C)=O)=NN(c3ccccc3)C2c2cccs2)cc1 (configuration not stated) returned Kir21 block inactive, KCNK9 block inactive, KCNK3 block inactive, KCNQ1 pot inactive, hERG rescue inactive and KCNQ1 block inactive.
`CC(=O)c1c(C)[nH]c(C(=O)Nc2nc(-c3ccc(-c4ccccc4)cc3)cs2)c1C` gave Kir21 block inactive, KCNK9 block inactive, KCNK3 block inactive, KCNQ1 pot inactive, hERG rescue inactive and KCNQ1 block 8.
For CCN(CC)S(=O)(=O)c1ccc(C(=O)NNC(=O)C2COc3ccccc3O2)cc1 (configuration not stated) the results were KCNK3 block inactive.
For COc1ccc(NC(=O)CSc2nc3ccccc3c(=O)n2CCCO)cn1 the results were KCNK3 block inactive.
Screening Cc1cccc(N2CCN(C(=O)c3ccncc3)CC2C)c1 (configuration not stated) returned Kir21 block inactive, KCNK9 block inactive, KCNK3 block inactive, KCNQ1 pot inactive, hERG rescue 6.1 and KCNQ1 block inactive.
CCOc1ccc(S(=O)(=O)NCCN2CCOCC2)c2ccccc12 was read as Kir21 block inactive, KCNK9 block inactive, KCNK3 block inactive, KCNQ1 pot inactive, hERG rescue inactive and KCNQ1 block inactive.
O=C(COC(=O)c1cccc2ccccc12)Nc1cccnc1Cl was read as Kir21 block inactive, KCNK9 block inactive, KCNK3 block inactive, KCNQ1 pot inactive, hERG rescue inactive and KCNQ1 block inactive.
Screening CC1CCN(C(=O)CN2C(=O)NC(C)(c3ccc4ccccc4c3)C2=O)CC1 (configuration not stated) returned KCNK3 block inactive.
Screening CCCC(=O)c1ccc2c(c1)OCCO2 returned Kir21 block inactive, KCNK9 block inactive, KCNK3 block inactive, KCNQ1 pot inactive, hERG rescue inactive and KCNQ1 block inactive.
`CC1CCN(C(=S)Nc2ccc(SC(F)F)cc2)CC1` gave Kir21 block inactive, KCNK9 block inactive, KCNK3 block inactive, KCNQ1 pot inactive, hERG rescue inactive and KCNQ1 block inactive.
`CCNC(=O)CSC1=N/C(=C\c2ccc(O)c(OCC)c2)C(=O)N1c1ccc(OC(F)F)cc1` gave Kir21 block inactive, KCNK9 block inactive, KCNK3 block inactive, KCNQ1 pot inactive, hERG rescue inactive and KCNQ1 block inactive.
Screening CC(C)C(=O)Nc1ccc(S(=O)(=O)N2CCC(c3nc4ccccc4[nH]3)CC2)cc1 returned Kir21 block inactive, KCNK9 block inactive, KCNK3 block inactive, KCNQ1 pot inactive, hERG rescue inactive and KCNQ1 block inactive.
For O=S(=O)(Nc1ccc(N2CCCCC2)cc1)c1ccc(F)c(F)c1 the results were Kir21 block inactive, KCNK9 block inactive, KCNK3 block inactive, KCNQ1 pot inactive, hERG rescue inactive and KCNQ1 block inactive.
Screening CCc1ccc2c(c1)c(N=NC1=NC(=O)CS1)c(O)n2CC returned Kir21 block inactive, KCNK9 block inactive, KCNK3 block inactive, KCNQ1 pot 16, hERG rescue 7.7 and KCNQ1 block inactive.
`COc1ccc(N2CCN(c3cc(C)c4ccc(C)cc4n3)CC2)cc1` gave Kir21 block inactive, KCNK9 block inactive, KCNK3 block inactive, KCNQ1 pot inactive, hERG rescue inactive and KCNQ1 block inactive.
`Cc1cc(C(=O)OC(C(=O)Nc2cccc(C(F)(F)F)c2)c2ccccc2)c(C)o1` (configuration not stated) gave Kir21 block inactive, KCNK9 block inactive, KCNK3 block inactive, KCNQ1 pot inactive, hERG rescue inactive and KCNQ1 block 9.
For Cc1cc(C)n(CCC(=O)N/N=C/c2ccc(Br)c([N+](=O)[O-])c2)n1 the results were Kir21 block inactive, KCNK9 block inactive, KCNK3 block inactive, KCNQ1 pot inactive, hERG rescue inactive and KCNQ1 block 6.
CCCCCCCCCCCCCCCC[n+]1ccc(C(N)=O)cc1 was read as KCNK3 block inactive.
For Cc1cc(C)c(S(=O)(=O)N2CCN(C(=O)C3CCCO3)CC2)c(C)c1 (configuration not stated) the results were KCNK3 block inactive.
